Reference: PubChem BioAssay AID686939 (The Scripps Research Institute Molecular Screening Center, 2013)
The whole screen tested about 3,500 compounds, of which about 1,400 (40%) were called active.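 How the source made its calls: active means activation above the solvent-only control well mean plus 3 SD, averaged across control plates (cut at about 5.2% in these data); inactive means the rest.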 So high a share suggests a set chosen from earlier hits. Only a sample is shown.

Test: nonselective transcriptional activators, VP16 reporter – cell-based, pG5luc, luminescence, high throughput, counter-screen for SMARCA2 (BRM) activator project (AID 686939)
Settings: HEK293 GAL4-VP16 pG5luc reporter, luciferase luminescence; at 9.1 µM; hits give high values; scaled: DMSO wells 0%, SAHA wells 100%
How it was run: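 System: 293 cells carrying GAL4-VP16 plus UAS-luciferase reporter. Quantity: 2,500 transfected 293 cells per well. Incubation: 24 h exposure, 37 °C, 5% CO2, One-Glo 15 min RT. Technique: luciferase luminescence after One-Glo reagent addition. Benchmarks: DMSO and SAHA.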

SMILES	activation
Cc1c(NC(=O)CSc2cccc3cccnc23)c(=O)n(-c2ccccc2)n1C	-2.03% (inactive)
CC1CCCCN1C(=S)NCc1ccccc1 (stereo not drawn)	-0.22% (inactive)
O=[N+]([O-])c1ccc2c(c1)Nc1nc3ccccc3nc1N2	10.8% (active)
O=C(Nc1ccc(F)cc1)c1cc2c(s1)CCCC2	10.8% (active)
CC(=O)c1sc(NC(=O)c2ccc(C)cc2)nc1C	8.83% (active)
CCC(C)N(C)C1CCN(C(=S)Nc2ccc(OC)cc2)CC1 (stereo not drawn)	1.62% (inactive)
Cc1cc(C)c2nc(NC(=O)C3CCCO3)sc2c1 (stereo not drawn)	7.97% (active)
COc1ccc(/C=N/NC(=O)c2cc(-c3cccc(C)c3)nc3ccccc23)cc1O	7.74% (active)
CC1CCCCC1NC(=O)CN1CCC(O)(c2ccc3c(c2)OCO3)CC1 (stereo not drawn)	4.35% (inactive)
CCOC(=O)c1sc2nc(CSc3ccccc3)[nH]c(=O)c2c1C	0.23% (inactive)
COc1cccc(C(=O)Nc2nc3ccc(S(C)(=O)=O)cc3s2)c1	5.21% (active)
Cc1ccc(F)c(NC(=O)CCc2ccccc2)c1	5.92% (active)
COc1cccc(OCCOc2cccc(/C=N/n3cnnc3)c2)c1	6.43% (active)
Cc1ccccc1C#CC1=CC(=O)CC(C)(C)C1	1.83% (inactive)
CCc1c(C)c2ccc(OC3CCCCC3=O)cc2oc1=O (stereo not drawn)	2.57% (inactive)
O=c1c2c(nc3n1CCCCC3)sc1c(O)cccc12	6.75% (active)
CCc1ccc[n+](-c2nc([O-])sc2C=O)c1	0.22% (inactive)
COc1cc(/C=N/NC(=O)c2ccccc2)ccc1OS(=O)(=O)c1ccccc1	0.14% (inactive)
CN(C)C(=S)N=c1ssc(=S)n1Cc1ccco1	11.9% (active)
Cc1cccc(-n2c(O)c(C=Nc3ccccc3N)c(=O)[nH]c2=O)c1	6.14% (active)
CC(=O)c1cccc(-c2cnc3c(NC=O)cc(-c4ccc(N5CCN(C)CC5)cc4)cn23)c1	2.83% (inactive)
CCCn1c(=O)c2ccccc2n2c(SCC(=O)/C(C#N)=C(\C)N)nnc12	-0.93% (inactive)
Cc1nnc(NC(=O)Cn2c(=O)sc3ccccc32)s1	0.78% (inactive)

SMILES	activation
CC1(C)CC(=O)C=C(NCCCNC2CCCCC2)C1	-0.02% (inactive)
O=C(N[C@H]1CC[C@H](CC(=O)N2CCCCC2)O[C@@H]1CO)c1cccc(F)c1	0.09% (inactive)
COC(=O)Cc1nnn2c1[C@H](C)[C@H](c1ccccc1[N+](=O)[O-])OCC2	1.5% (inactive)
CCOc1cc(NC(=S)NCCCOC)c(OCC)cc1NC(=O)c1ccco1	-0.82% (inactive)
COc1cccc(C(=O)Nc2cc3c(cc2Br)OCCCO3)c1	9.44% (active)
Cc1ccc(N/C=C/C(=O)c2ccccc2)cc1C	6.49% (active)
CC(=O)c1ccc(NC(=O)c2sc3nc4n(c(=O)c3c2C)CCCCC4)cc1	9.18% (active)
COc1ccc(/C(N)=N/OC(=O)Oc2ccccc2)cc1	-0.09% (inactive)
Cn1c2ccc(F)cc2c2nnc(NN)nc21	0.75% (inactive)
COC(=O)c1sc(-c2ccc(C(C)(C)C)cc2)cc1NC(=O)/C=C/C(=O)O	4.46% (inactive)
CC(=O)Nc1ccc(Nc2c3ccccc3nc3ccccc23)cc1	1.5% (inactive)
COCC(C)n1c(SCc2ccc(C(=O)OC)o2)nc2ccccc2c1=O (stereo not drawn)	2.22% (inactive)
Cc1ccc(S(=O)(=O)c2c[nH]c3ccc(Cl)cc3c2=O)cc1	-0.72% (inactive)
COc1ccc(-c2cc(-c3ccc(N)cc3)nc(N)c2C#N)cc1OC	3.72% (inactive)
NS(=O)(=O)c1ccccc1NC(=O)c1c(O)c2ccccc2[nH]c1=O	14.3% (active)
O=C(OCC(=O)c1cccs1)C1=COCCO1	7.73% (active)
O=C(Nc1cccc([N+](=O)[O-])c1)c1ccc2c(c1)OCO2	8.02% (active)
Cc1n[nH]c(=O)nc1N/N=C/c1cccs1	2.94% (inactive)
CCCCc1ccc(NC(=S)N2CCCC(CO)C2)cc1 (stereo not drawn)	10.3% (active)
Cc1ccc(NC(=O)C(=O)NCc2ccco2)c(C)c1	5.75% (active)
CCCSC(=S)NC1CCS(=O)(=O)C1 (stereo not drawn)	-1.45% (inactive)
CCCCn1nnnc1C(c1cc2ccccc2o1)N(C)Cc1ccc(Cl)c(Cl)c1 (stereo not drawn)	1.67% (inactive)
Cc1cc(C)n2nc(CNS(=O)(=O)c3c(F)c(F)c(F)c(F)c3F)nc2n1	1.55% (inactive)

SMILES	activation
CN(C)S(=O)(=O)c1ccc2oc(SCC(=O)Nc3ccccc3F)nc2c1	13.2% (active)
Cc1cc(C)nc(Nc2n[nH]c(-c3ccccc3N)n2)n1	12.3% (active)
COc1ccc(/C=C/C(=O)Nc2ccc(C34CC5CC(CC(O)(C5)C3)C4)cc2)cc1OC	16.6% (active)
COCn1c(COc2ccccc2)nc2ccccc21	3.98% (inactive)
Cc1cc(C)c2nc3nc(C)cc(C)c3c(N)c2c1	3.96% (inactive)
O=C(c1cc(-c2ccccc2O)on1)N1CCCC1	9.74% (active)
O=C(Nc1nnc(CCc2ccccc2)s1)C1CCCO1 (stereo not drawn)	0.86% (inactive)
COc1ccc(C)cc1S(=O)(=O)N(CC(=O)Nc1cccc([N+](=O)[O-])c1)c1ccc(C)cc1	-1.27% (inactive)
O=C(c1cccs1)C1C(c2ccc(Br)cc2)NC(=S)NC1(O)C(F)(F)F (stereo not drawn)	2.08% (inactive)
O=C1Cc2cc(S(=O)(=O)Nc3cccc(F)c3)ccc2N1	1.09% (inactive)
COc1ccc2ccccc2c1CNCc1ccccn1	4.06% (inactive)
N#Cc1ccccc1NC(=O)c1cccc(COc2ccc(Cl)cc2Cl)c1	21.9% (active)
COc1ccc(C(=O)NC2=NCCS2)c(OC)c1	12.2% (active)
Cc1ccc(C(=O)CSc2ccccc2C(=O)O)cc1	6.75% (active)
COc1ccc(C(=O)Nc2ccc3c(c2)OCO3)cc1OC	10.2% (active)
Cc1ccnc(NC(=O)C2CCN(S(=O)(=O)c3c(C)c(C)cc(C)c3C)CC2)c1	1.57% (inactive)
COc1cccc(-c2nc3cc(C)ccc3o2)c1	3.74% (inactive)
COC(=O)c1ccc(/C=C2/C(=O)Oc3ccccc32)cc1	-0.16% (inactive)
Cc1ccc(-c2c(C)n([O-])c3c([n+]2=O)CCC3)cc1	-0.96% (inactive)
Cc1nc(N=C(N)N)nc2c(C)cccc12	0.25% (inactive)
COc1ccccc1OCC(=O)O/N=C(\N)c1ccccn1	4.97% (inactive)
COc1ccc(C(CNC(=O)c2ccc(S(=O)(=O)Nc3ccccc3F)cc2)N(C)C)cc1 (stereo not drawn)	-0.57% (inactive)
